From ChEMBL document CHEMBL1949592, “Synthesis and antiviral activity of 2'-deoxy-2'-fluoro-2'-C-methyl-7-deazapurine nucleosides, their phosphoramidate prodrugs and 5'-triphosphates” (Bioorg Med Chem Lett, 2011)

How the values were obtained:
Hepacivirus hominis = assay: Fold resistance, ratio of HCV NS5B Cdelta 21 RNA dependent RNA polymerase S282T mutant to IC50 for IC50 for HCV wild type NS5B Cdelta 21 RNA dependent RNA polymerase
[1] = biological target: RNA-directed RNA polymerase (Hepacivirus hominis, UniProt O39930, S282T); assay: Inhibition of Hepatitis C virus NS5B Cdelta 21 RNA dependent RNA polymerase S282T mutant expressed in Escherichia coli BL21(DE3)
Sequence of RNA-directed RNA polymerase (O39930 entry or part of it S282T): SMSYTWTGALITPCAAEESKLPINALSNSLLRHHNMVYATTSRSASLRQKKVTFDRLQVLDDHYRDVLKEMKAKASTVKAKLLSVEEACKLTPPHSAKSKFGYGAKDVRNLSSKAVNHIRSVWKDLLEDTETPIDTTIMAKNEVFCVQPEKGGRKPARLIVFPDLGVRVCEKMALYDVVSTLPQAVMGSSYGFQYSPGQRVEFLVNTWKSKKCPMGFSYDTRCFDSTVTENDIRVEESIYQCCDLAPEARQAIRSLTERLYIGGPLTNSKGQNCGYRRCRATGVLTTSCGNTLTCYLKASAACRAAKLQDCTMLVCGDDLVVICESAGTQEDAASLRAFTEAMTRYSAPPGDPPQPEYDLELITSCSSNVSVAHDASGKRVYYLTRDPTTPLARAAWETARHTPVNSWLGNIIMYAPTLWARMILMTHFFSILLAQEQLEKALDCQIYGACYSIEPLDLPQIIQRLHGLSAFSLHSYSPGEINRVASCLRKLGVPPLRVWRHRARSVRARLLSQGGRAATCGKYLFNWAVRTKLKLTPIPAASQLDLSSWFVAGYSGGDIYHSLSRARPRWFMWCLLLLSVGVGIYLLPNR

[2] = Inhibition of Hepatitis C virus wild-type NS5B Cdelta 21 RNA dependent RNA polymerase expressed in Escherichia coli BL21(DE3); parameters: species or system Hepacivirus hominis
Huh-7 [3] = assay: Cytotoxicity against human HuH7 cells assessed as reduction of 50% rRNA level after 96 hrs; format: cell-based; conditions: huh-7, 96 h
In short: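 Huh-7 cells carrying the HCV replicon were exposed to compound for 96 h. Toxicity was read as a fall in cellular rRNA.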

Hepatitis C virus = assay: Antiviral activity against Hepatitis C virus infected in human HuH7 cells assessed as decrease in viral RNA level after 96 hrs by RT-PCR; format: functional, organism-based, Hepacivirus hominis; conditions: Huh-7, 96 h
Huh-7 [4] = assay: Metabolic stability in human HuH7 cells assessed as 5'-monophosphate level at 50 uM after 4 hrs by LC-MS/MS analysis; format: ADME, cell-based; conditions: huh-7, 4 h
In short: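 Huh-7 cells were exposed to the parent nucleoside or its phosphoramidate prodrug, each separately at 50 μM, at 37 °C for 4 h, then washed with phosphate-buffered saline before intracellular analysis.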

Vero = assay: Cytotoxicity against african green monkey Vero cells after 3 days by hemocytometer analysis; format: cell-based; conditions: Chlorocebus sabaeus, 72 h
CCRF-CEM = assay: Cytotoxicity against human CEM cells after 6 days by trypan blue exclusion method; format: cell-based; conditions: 144 h
PBMC = assay: Cytotoxicity against human PBMC after 6 days by trypan blue exclusion method; format: cell-based; conditions: 144 h
[5] = test system: Human immunodeficiency virus 1; assay: Antiviral activity against HIV1 LAV1 infected in PHA-stimulated human PBMC assessed as reduction in RT activity after 6 days by micromethod-based beta scintillation counting; format: functional, organism-based; conditions: Human immunodeficiency virus 1, LAV1, 144 h
Huh-7 [6] = assay: Metabolic stability in human HuH7 cells assessed as diphosphate level at 50 uM after 4 hrs by LC-MS/MS analysis; format: ADME, cell-based; conditions: huh-7, 4 h
In short: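 For the cellular pharmacology study, Huh-7 cells were incubated separately with the nucleoside or its phosphoramidate prodrug at 50 μM for 4 h at 37 °C, then washed with phosphate-buffered saline before analysis of intracellular metabolites.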

Structure (SMILES) | Ratio IC50 (Hepacivirus hominis) | IC50 [1] | IC50 [2] | CC50 (Huh-7 [3]) | EC50 (Hepatitis C virus) | EC90 (Hepatitis C virus) | Stability (Huh-7 [4]) | IC50 (Vero) | IC50 (CCRF-CEM) | IC50 (PBMC) | EC50 [5] | EC90 [5] | Stability (Huh-7 [6])
COP(=O)(OC)OP(=O)(OC)OP(=O)(OC)OC[C@H]1O[C@@H](n2ccc3c(N)ncnc32)[C@](C)(F)[C@@H]1O (stereo partly drawn) | 1 | 15 µM |  |  |  |  |  |  |  |  |  |  | 
COP(=O)(OC)OP(=O)(OC)OP(=O)(OC)OC[C@H]1O[C@@H](n2cc(F)c3c(N)ncnc32)[C@](C)(F)[C@@H]1O (stereo partly drawn) | 1.5 | 6 µM | 4 µM |  |  |  |  |  |  |  |  |  | 
CCOC(=O)[C@H](C)NP(=O)(OC[C@H]1O[C@@H](n2ccc3c(N)nc(N)nc32)[C@](C)(F)[C@@H]1O)Oc1ccccc1 (stereo partly drawn) |  |  |  | > 10 µM | > 10 µM | > 10 µM | Unstable | > 100 µM | > 100 µM | > 100 µM | 88 µM | > 100 µM | 
C[C@@]1(F)[C@H](O)[C@@H](CO)O[C@H]1n1ccc2c(N)nc(N)nc21 |  |  |  | > 10 µM | > 10 µM | > 10 µM | Stable | > 100 µM | > 100 µM | > 100 µM | > 100 µM |  | Stable
